Assays:
Format in all cases: functional
CWR22R = test: Antiproliferative activity against human 22Rv1 cells assessed as reduction in cell growth incubated for 96 hrs by propidium iodide based 2D monolayer assay; conditions: 22Rv1, 96 h
Summary of the method: (§1)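 After 24 h recovery, compound in medium or medium alone (control wells) was added at 10 half-log concentrations from 0.0032 to 100 µM, in triplicate, with at most 0.3% DMSO. After 96 h, wells were PBS-washed, stained with 7 µg/ml PI and 0.1% Triton X-100, and fluorescence read at 530/620 nm. IC50 came from a 4-parameter fit, geometric mean.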

VCaP = test: Antiproliferative activity against human VCaP cells assessed as reduction in cell growth incubated for 96 hrs by propidium iodide based 2D monolayer assay
Summary of the method: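 VCaP cells in RPMI 1640 with 10% FCS at 37 °C, 5% CO2, seeded 4,000–20,000 cells/well and left 24 h before dosing. Compounds from DMSO stocks were diluted in half-log steps in medium, 10 concentrations 0.0032–100 μM, triplicate wells, max 0.3% DMSO. After 96 h, cells were washed, stained with 7 μg/ml propidium iodide plus 0.1% Triton X-100 for 1–2 h at room temperature, and fluorescence read at ex 530/em 620 nm.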

DU-145 = test: Antiproliferative activity against human DU145 cells assessed as reduction in cell growth incubated for 96 hrs by propidium iodide based 2D monolayer assay; conditions: DU-145, 96 h; summary of the method: as §1
LNCaP = test: Antiproliferative activity against human LNCAP cells assessed as reduction in cell growth incubated for 96 hrs by propidium iodide based 2D monolayer assay; summary of the method: as §1

| Structure (SMILES) | IC50 (CWR22R) | IC50 (VCaP) | IC50 (DU-145) | IC50 (LNCaP) |
| --- | --- | --- | --- | --- |
| CC(O)(CS(=O)(=O)c1ccc(S(F)(F)(F)(F)F)cc1)C(=O)Nc1ccc([N+](=O)[O-])cc1C(F)(F)F (racemic) | 18.7 µM | 28.6 µM | 17.7 µM | 12.5 µM |
| CC1(C)C(=O)N(c2ccc(C#N)c(C(F)(F)F)c2)C(=S)N1c1cccc(S(F)(F)(F)(F)F)c1 | 100 µM | 100 µM | 100 µM | 6.9 µM |
| CC(O)(CS(=O)(=O)c1cccc(S(F)(F)(F)(F)F)c1)C(=O)Nc1ccc([N+](=O)[O-])cc1C(F)(F)F (racemic) | 100 µM | 100 µM | 100 µM | 6.5 µM |
| CC(O)(CSc1ccc(C(F)(F)F)cc1)C(=O)Nc1cccc(S(F)(F)(F)(F)F)c1 (racemic) | 26.9 µM | 27.3 µM | 27.2 µM | 17.5 µM |
| CC(O)(CS(=O)(=O)c1ccccc1OC(F)(F)F)C(=O)Nc1cccc(S(F)(F)(F)(F)F)c1 (racemic) | 17.1 µM | 13.9 µM | 29.1 µM | 9 µM |
| CC(O)(COc1ccc(C(F)(F)F)cc1)C(=O)Nc1cccc(S(F)(F)(F)(F)F)c1 (racemic) | 3.6 µM | 13.3 µM | 13.6 µM | 9.6 µM |
| CC(O)(CS(=O)(=O)c1ccc(F)cc1)C(=O)Nc1ccc(S(F)(F)(F)(F)F)cc1 (racemic) | 20.6 µM | 34.2 µM | 27.7 µM | 18.2 µM |
| CC(O)(CS(=O)(=O)c1ccc(S(F)(F)(F)(F)F)cc1)C(=O)Nc1ccc(C#N)cc1C(F)(F)F (racemic) | 19.4 µM | 43 µM | 25.6 µM | 17.8 µM |
| CC1(C)C(=O)N(c2cccc(S(F)(F)(F)(F)F)c2)C(=S)N1c1ccc(C(F)(F)F)cc1 | 22.4 µM | 54.2 µM | 39.8 µM | 5.2 µM |
| CC(O)(COc1ccc(OC(F)(F)F)cc1)C(=O)Nc1cccc(S(F)(F)(F)(F)F)c1 (racemic) | 12.9 µM | 20.2 µM | 19.1 µM | 12.7 µM |
| CC(O)(CSc1ccccc1OC(F)(F)F)C(=O)Nc1cccc(S(F)(F)(F)(F)F)c1 (racemic) | 13.9 µM | 12.6 µM | 17.5 µM | 10 µM |
| CC(O)(COc1ccc(C#N)cc1C(F)(F)F)C(=O)Nc1cccc(S(F)(F)(F)(F)F)c1 (racemic) | 18.3 µM | 30.6 µM | 22.8 µM | 16.4 µM |
| CC(O)(CS(=O)(=O)c1ccccc1OC(F)(F)F)C(=O)Nc1ccc(S(F)(F)(F)(F)F)cc1 (racemic) | 16 µM | 19.9 µM | 19.5 µM | 12.7 µM |
| CC(O)(CS(=O)(=O)c1ccc(F)cc1)C(=O)Nc1cccc(S(F)(F)(F)(F)F)c1 (racemic) | 38.9 µM | 37.9 µM | 48.8 µM | 32.6 µM |
| CC(O)(COc1ccc(S(F)(F)(F)(F)F)cc1)C(=O)Nc1ccc(S(F)(F)(F)(F)F)cc1 (racemic) | 13 µM | 9.3 µM | 24.9 µM | 9.8 µM |
| CC(O)(CS(=O)(=O)c1cc(C(F)(F)F)cc(C(F)(F)F)c1)C(=O)Nc1cccc(S(F)(F)(F)(F)F)c1 (racemic) | 9.3 µM | 10.4 µM | 13.7 µM | 9.7 µM |
| CC(O)(COc1ccc(OC(F)(F)F)cc1)C(=O)Nc1ccc(S(F)(F)(F)(F)F)cc1 (racemic) | 27.9 µM | 12.8 µM | 24.8 µM | 18.6 µM |
| CC(O)(CS(=O)(=O)c1ccccc1C(F)(F)F)C(=O)Nc1cccc(S(F)(F)(F)(F)F)c1 (racemic) | 27.7 µM | 40.8 µM | 27.3 µM | 24.9 µM |

| Structure (SMILES) | IC50 (CWR22R) | IC50 (VCaP) | IC50 (DU-145) | IC50 (LNCaP) |
| --- | --- | --- | --- | --- |
| CC(O)(COc1ccccc1OC(F)(F)F)C(=O)Nc1ccc(S(F)(F)(F)(F)F)cc1 (racemic) | 7.3 µM | 9.7 µM | 16.8 µM | 8.9 µM |
| CC(O)(CSc1cccc(C(F)(F)F)c1)C(=O)Nc1cccc(S(F)(F)(F)(F)F)c1 (racemic) | 12.9 µM | 20.2 µM | 19.1 µM | 12.7 µM |
| CC(O)(CS(=O)(=O)c1cccc(C(F)(F)F)c1)C(=O)Nc1cccc(S(F)(F)(F)(F)F)c1 (racemic) | 24.6 µM | 35.5 µM | 37.3 µM | 21.8 µM |
| CC(O)(CS(=O)(=O)c1cccc(OC(F)(F)F)c1)C(=O)Nc1cccc(S(F)(F)(F)(F)F)c1 (racemic) | 20.1 µM | 20.2 µM | 31.5 µM | 15.1 µM |
| CC(O)(COc1ccc(C#N)cc1)C(=O)Nc1ccc(S(F)(F)(F)(F)F)cc1 (racemic) | 26.1 µM | 100 µM | 32.2 µM | 100 µM |
| CC(O)(COc1cccc(C(F)(F)C(F)(F)F)c1)C(=O)Nc1cc(C(F)(F)F)cc(C(F)(F)F)c1 (racemic) | 4.1 µM | 9.5 µM | 8.5 µM | 4.4 µM |
| CC(O)(COc1cccc(S(F)(F)(F)(F)F)c1)C(=O)Nc1ccc(C#N)c(C(F)(F)F)c1 (racemic) | 10.7 µM | 8 µM | 16 µM | 9.8 µM |
| CC(O)(CS(=O)(=O)c1ccc(S(F)(F)(F)(F)F)cc1)C(=O)Nc1cccc(S(F)(F)(F)(F)F)c1 (racemic) | 12.3 µM | 17.2 µM | 17.4 µM | 11.7 µM |
| CC(O)(CSc1ccc(S(F)(F)(F)(F)F)cc1)C(=O)Nc1ccc([N+](=O)[O-])cc1C(F)(F)F (racemic) | 13.1 µM | 26.3 µM | 14.5 µM | 10.3 µM |
| CC(O)(CSc1ccc(S(F)(F)(F)(F)F)cc1)C(=O)Nc1ccc(S(F)(F)(F)(F)F)cc1 (racemic) | 24.4 µM | 28 µM | 22.3 µM | 18.3 µM |
| CC(O)(CSc1ccc(F)cc1)C(=O)Nc1cccc(S(F)(F)(F)(F)F)c1 (racemic) | 30.2 µM | 21.9 µM | 38.5 µM | 26.9 µM |
| CC(O)(CSc1ccc(OC(F)(F)F)cc1)C(=O)Nc1cccc(S(F)(F)(F)(F)F)c1 (racemic) | 17 µM | 28.5 µM | 24.7 µM | 10.3 µM |
| CC(O)(CS(=O)(=O)c1cccc(S(F)(F)(F)(F)F)c1)C(=O)Nc1cccc(S(F)(F)(F)(F)F)c1 (racemic) | 15.4 µM | 19 µM | 29.4 µM | 11.7 µM |
| CC(O)(CSc1cc(C(F)(F)F)cc(C(F)(F)F)c1)C(=O)Nc1cccc(S(F)(F)(F)(F)F)c1 (stereo not given) | 4.4 µM | 4 µM | 9.4 µM | 4.8 µM |
| CC(O)(CS(=O)(=O)c1cccc(S(F)(F)(F)(F)F)c1)C(=O)Nc1ccc(C#N)cc1C(F)(F)F (racemic) | 14.3 µM | 20.8 µM | 22.1 µM | 12.9 µM |
| CC1(C)C(=O)N(c2ccc([N+](=O)[O-])cc2C(F)(F)F)C(=S)N1c1cccc(S(F)(F)(F)(F)F)c1 | 43.9 µM | 100 µM | 100 µM | 5.3 µM |
| CC(O)(CSc1ccccc1OC(F)(F)F)C(=O)Nc1ccc(S(F)(F)(F)(F)F)cc1 (racemic) | 15 µM | 10.1 µM | 29 µM | 10.6 µM |
